{"source": "ChEMBL document CHEMBL6134796", "about": "“Development and Evaluation of Indole-Based Phospholipase D Inhibitors for Lung Cancer Immunotherapy” (J Med Chem, 2025)", "key": {"[1]": {"assay": "Metabolic stability in human liver microsomes assessed as parent compound remaining at 1 uM preincubated for 5 mins followed by NADPH regenerating system addition and measured after 30 mins by LC-MS/MS analysis", "format": "ADME, Microsome", "details": "time 35 min, read-out: Stability", "in_short": "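Human liver microsomes 0.5 mg/mL in 0.1 M phosphate buffer pH 7.4, compound 1 μM, preincubated 5 min at 37 °C; NADPH regenerating system added, 30 min at 37 °C; quenched with acetonitrile containing chlorpropamide internal standard, centrifuged; parent remaining by LC-MS/MS, MRM mode, C18 column with formic acid/acetonitrile gradient.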"}, "A549 [2]": {"tested_on": "A549", "assay": "Induction of apoptosis in human A549 cells by annexin V and PI staining based flow cytometry analysis", "format": "functional, cell-based"}, "A549 [3]": {"tested_on": "A549", "assay": "Inhibition of cell invasion in human A549 cells measured after 24 hrs by crystal violet staining based light microscopic analysis", "format": "functional"}, "[4]": {"target": "T1, Phospholipase D1 (Mus musculus) (UniProt Q9Z280)", "T1 sequence (whole entry)": "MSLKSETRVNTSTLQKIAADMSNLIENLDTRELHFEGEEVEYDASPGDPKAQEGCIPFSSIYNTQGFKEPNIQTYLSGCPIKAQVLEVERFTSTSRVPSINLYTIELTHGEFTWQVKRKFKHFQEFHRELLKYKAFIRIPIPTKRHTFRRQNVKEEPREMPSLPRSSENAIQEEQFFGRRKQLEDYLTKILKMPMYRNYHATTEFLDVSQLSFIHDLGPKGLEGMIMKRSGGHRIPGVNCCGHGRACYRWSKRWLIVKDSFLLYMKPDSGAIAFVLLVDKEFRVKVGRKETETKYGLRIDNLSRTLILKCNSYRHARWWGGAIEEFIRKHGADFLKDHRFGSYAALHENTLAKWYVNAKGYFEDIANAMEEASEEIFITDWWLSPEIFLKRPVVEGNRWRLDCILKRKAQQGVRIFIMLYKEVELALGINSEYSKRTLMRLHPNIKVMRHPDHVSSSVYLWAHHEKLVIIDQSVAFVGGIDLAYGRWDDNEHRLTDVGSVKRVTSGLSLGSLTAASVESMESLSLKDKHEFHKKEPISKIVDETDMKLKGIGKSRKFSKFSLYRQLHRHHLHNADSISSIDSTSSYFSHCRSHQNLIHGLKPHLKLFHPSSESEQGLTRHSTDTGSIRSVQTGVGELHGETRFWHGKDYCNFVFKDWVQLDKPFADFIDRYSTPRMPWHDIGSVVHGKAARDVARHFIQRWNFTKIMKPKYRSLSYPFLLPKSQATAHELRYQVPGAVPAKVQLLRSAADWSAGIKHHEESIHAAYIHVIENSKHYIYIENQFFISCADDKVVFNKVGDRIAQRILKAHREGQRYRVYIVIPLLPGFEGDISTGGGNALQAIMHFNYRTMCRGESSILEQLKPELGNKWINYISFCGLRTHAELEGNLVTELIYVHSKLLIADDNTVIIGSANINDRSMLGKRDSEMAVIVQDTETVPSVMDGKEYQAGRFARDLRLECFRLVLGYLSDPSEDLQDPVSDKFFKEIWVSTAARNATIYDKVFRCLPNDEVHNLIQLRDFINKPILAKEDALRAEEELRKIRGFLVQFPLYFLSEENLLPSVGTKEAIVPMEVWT", "assay": "In vivo inhibition of PLD1 in male C57BL/6 mouse allografted with mouse Lewis lung carcinoma cell line assessed as decrease in CD163+ anti-inflammatory M2 macrophage population at 10 mg/kg, po by immunofluorescence analysis", "format": "functional, organism-based", "in_short": "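Same LLC syngeneic C57BL/6 model, 10 mg/kg PO every other day for 3 weeks. Tumor tissues were stained by immunofluorescence for CD80+ and CD163+ cells, CD8+ T cells, and CD4+/IL-17+ and Treg populations. Nuclei were counterstained with 1 μM Hoechst 33342 and imaged by confocal microscopy.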"}, "Mus musculus": {"tested_on": "Mus musculus", "assay": "In vivo inhibition of KRAS activation in male C57BL/6 mouse allografted with mouse Lewis lung carcinoma cell line assessed as decrease in Akt phosphorylation at 10 mg/kg, po", "format": "functional, organism-based"}, "HCT-116": {"tested_on": "HCT-116", "assay": "Residual PLD activity in human HCT-116 cells at 10 uM measured after 1 hr by amplex red phospholipase D assay as % of control"}, "[5]": {"tested_on": "Lewis lung carcinoma cell line", "assay": "Antitumor activity against mouse Lewis lung carcinoma cell line allografted in male C57BL/6 mouse model assessed as recovery of spleen size at 10 mg/kg, po measured every other day for 3 weeks", "format": "functional, organism-based", "in_short": "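Syngeneic model: 6-week-old male C57BL/6 mice given 3 × 10^5 LLC cells in 50 μL PBS subcutaneously in the flank. At day 7, mice were randomized to vehicle PO daily or 10 mg/kg PO every other day for 3 weeks. Caliper volume was taken every 2 days as ([…])/2, with tumor weight at end. Spleen size and weight were recorded. Ki67 and cleaved caspase-3 were scored by IHC (DAB, hematoxylin).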"}}, "note": "Active and inactive are the calls of the source. No cut-off for these calls is given here.", "data": [{"smiles": "O=C(CCc1c[nH]c2ccccc12)Nc1cc(C(F)(F)F)cc(C(F)(F)F)c1", "values": [{"measurement": "remaining at 0.5 h, 1 µM", "setting": "[1]", "value": 57.3, "unit": "%"}, {"measurement": "Activity", "setting": "A549 [2]", "value": "Active"}, {"measurement": "inhibition", "setting": "A549 [3]", "value": "Active"}, {"measurement": "inhibition", "setting": "[4]", "value": "Active"}, {"measurement": "inhibition", "setting": "Mus musculus", "value": "Active"}, {"measurement": "level, % of control", "setting": "HCT-116", "value": 26.6, "unit": "%"}, {"measurement": "Activity", "setting": "[5]", "value": "Active"}]}]}
